# An excerpt weighted towards active compounds, which were near 1.7% of everything screened.
# STEP inh – inhibitors of human striatal-enriched phosphatase STEP. AID 588621. inhibition, % at 20 µM. P54829. recombinant STEP, OMFP fluorogenic substrate, fluorescence. 360,000 compounds, 0.25% hits;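 active = inhibition at 20 µM, scaled per plate between control wells, above about 37%, limit read from the data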;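 note: 0% = DMSO with enzyme and substrate and 100% = substrate only without enzyme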
# Target sequence (P54829 whole entry, looked up): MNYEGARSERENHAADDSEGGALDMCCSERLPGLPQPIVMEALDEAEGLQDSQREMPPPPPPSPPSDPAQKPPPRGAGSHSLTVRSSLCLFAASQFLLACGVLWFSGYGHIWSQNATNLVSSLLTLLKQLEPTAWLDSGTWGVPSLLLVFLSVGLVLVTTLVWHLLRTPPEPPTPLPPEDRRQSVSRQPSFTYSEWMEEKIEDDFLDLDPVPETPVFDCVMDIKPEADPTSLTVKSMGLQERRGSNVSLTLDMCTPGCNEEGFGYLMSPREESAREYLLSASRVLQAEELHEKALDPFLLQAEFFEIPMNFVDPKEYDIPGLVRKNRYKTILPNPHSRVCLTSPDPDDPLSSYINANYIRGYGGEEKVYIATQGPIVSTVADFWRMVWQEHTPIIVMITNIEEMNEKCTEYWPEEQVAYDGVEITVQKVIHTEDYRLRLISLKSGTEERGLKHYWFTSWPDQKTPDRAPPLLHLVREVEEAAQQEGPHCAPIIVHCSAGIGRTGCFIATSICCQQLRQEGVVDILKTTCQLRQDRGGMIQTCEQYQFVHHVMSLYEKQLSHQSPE
#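 material = STEP tyrosine phosphatase | reagent = fluorogenic phosphatase substrate OMFP at 25 µM final | doses = single compound dose of 20 µM, 1% DMSO final | schedule = 20 min reaction, room temperature, in the dark | measured by = fluorescence, 480/540 nm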
# DNMT1 inh – DNMT1 (human) enzyme inhibition | P26358 | DNMT1 molecular beacon, Hinp1I cleavage, fluorescence | inhibition (reported as % activation of signal), % at 10 µM | 360,000 compounds, 0.83% hits; in the data active = inhibition above about 50%
# SUMO1 PPI mod – SUMO1-SIM interaction modulation. P63165. SUMO1 binding to a labelled peptide, TR-FRET, 1 h. inhibition, % at 20 µM. 360,000 compounds, 0.33% hits; in the data active = inhibition above about 37%
# Target sequence (P63165 whole entry, looked up): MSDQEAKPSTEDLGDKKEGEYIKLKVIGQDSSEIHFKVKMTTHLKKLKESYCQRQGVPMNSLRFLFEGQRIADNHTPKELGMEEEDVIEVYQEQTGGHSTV
# Scp-1 inhibitor – blocks human Scp-1 phosphatase activity; inhibition, % at 20 µM; Q9GZU7; Recombinant Scp1, phosphopeptide, malachite green phosphate absorbance; AID 493091; 340,000 compounds, 0.88% hits;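 active = inhibition above about 50% at 20 µM, limit read from the data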;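 note: plate controls were DMSO wells with enzyme for no effect and wells lacking enzyme for full effect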
#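 Test system: SCP-1 phosphatase catalytic domain, residues 76-261; measured by: colorimetric phosphate reagent with accelerator and stabiliser, absorbance at 630 nm; timing: enzyme reaction 45 min at room temperature, colour 5 min, stabilisation 30 min; also added: Phosphorylated 17-residue peptide substrate; compound dosing: one concentration, 20 µM, with 1.0% DMSO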
# LMPTP block – blocks human LMPTP phosphatase; recombinant LMPTP-A, OMFP fluorogenic substrate, fluorescence intensity; inhibition, % at 20 µM; 360,000 compounds, 0.22% hits;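 active = compounds that cut the enzyme signal by at least half of the control window in the single-dose screen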;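 note: plate controls were DMSO wells with enzyme plus substrate for no effect and substrate without enzyme for full effect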
#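 Buffer or medium: Bis-Tris pH 6.0, DTT, detergent; Assay system: LMPTP-A enzyme; Quantity: 0.625 nM enzyme; Detection: endpoint fluorescence intensity; Times: 50 min dark incubation at room temperature; Controls: substrate-only low control, DMSO enzyme-plus-substrate high control; Doses: single 20 µM dose; Read-out: percent inhibition versus substrate-only and uninhibited controls; Reagent: 400 µM OMFP.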
# Scp1 confirm – Scp-1 (human) inhibition, single-dose confirmed | AID 540281 | recombinant SCP-1 catalytic domain, phosphate release, malachite green absorbance | shares compounds with Scp-1 inhibitor | inhibition, % at 20 µM | 2,500 compounds, 61% hits;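 note: plate controls were DMSO with enzyme for no effect and buffer wells lacking enzyme for full effect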
# Scp-1 MG ctr – colorimetric interference in Scp-1 counter-screen | shares compounds with Scp-1 inhibitor | Colorimetric interference counterscreen, malachite green absorbance 630 nm | apparent inhibition (interference), % at 20 µM | 2,500 tested, under 10 active | AID 540313;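 note: compounds added after enzyme reaction finished so only phosphate colour detection is probed; plate controls were DMSO wells with completed Scp-1 reaction for no effect and substrate wells lacking enzyme for full effect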
# Scp-1 Tm shift – validation of human Scp-1 inhibitors by thermal shift binding; 1,500 compounds, 25% hits; Recombinant SCP1, Sypro Orange thermal shift Tm; thermal shift relative to vanadate control, % at 40 µM; shares compounds with Scp-1 inhibitor;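 active = substances whose mean melting-temperature shift, as a percentage of the reference inhibitor's shift, reaches about 5.3%, limit read from the data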;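 note: 0% = Tm of DMSO wells and 100% = Tm with sodium orthovanadate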
# Numbers without * were called inactive; . = no result shown.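 Rule for the calls, unless noted: active = inhibition of at least 30% at 20 µM; inactive = the rest.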
SMILES,STEP inh,DNMT1 inh,SUMO1 PPI mod,Scp-1 inhibitor,LMPTP block,Scp1 confirm,Scp-1 MG ctr,others
Cc1c(C(=O)O)cccc1-n1c(C)cc(C=O)c1C,6,46,-2,56*,0,44*,-14,Scp-1 Tm shift=-5
COc1cc(C(=O)Nc2ccc3c(c2)Cc2ccccc2-3)cc(OC)c1OC,-1,-5,4,-1,0,.,.,
Cc1ccc(S(=O)(=O)/N=C(/Nc2c(C)cccc2C)c2ccccc2)cc1,2,-4,3,0,0,.,.,
CC1(C)NC(=O)N(CCCCOc2cccc(C(F)(F)F)c2)C1=O,1,-6,1,-4,-2,-4,-8,
CC1CCc2sc(C(=O)NN=C3CCCC3)cc2C1 (stereo unspecified),0,3,0,.,-3,.,.,
CCOc1ccc(NC(=O)CN2C(=O)NC(C)(c3ccc(OC(F)F)cc3)C2=O)cc1 (stereo unspecified),-2,-2,1,-12,-2,.,.,
O=C1CCCN1CCCNS(=O)(=O)c1ccc(F)c(F)c1,-4,-1,7,1,-1,-14,-17,
O=C(CSc1nnc(COc2ccccc2)n1Cc1ccco1)NCc1ccco1,2,32,5,88*,5,67*,-11,Scp-1 Tm shift=-13
N#Cc1c(N)nc2c(c1N)CC(CO)O2 (stereo unspecified),-2,0,3,56*,0,10,2,
O=C(N/N=C/c1cccc(Br)c1)c1ccc(Br)cc1,21,28,-4,104*,60*,76*,-13,Scp-1 Tm shift=-7
COc1ccc(NC(=O)N(C)C[C@H]2Oc3ccc(NC(=O)Nc4c(C)noc4C)cc3C(=O)N([C@H](C)CO)C[C@@H]2C)cc1,2,4,7,62*,0,-3,-20,
CC(=O)c1ccc2c(c1)c(C#N)c1ccccc1[n+]2[O-],-21,1,-28,6,-2,.,.,
Cc1ccc(NC(=O)COC(=O)C2CCC(=O)N2)c(S(=O)(=O)N2CCOCC2)c1 (stereo unspecified),-1,9,-1,3,-1,-1,-5,
CSc1ccc(/C=C2\C(=N)N3N=C(CC(=O)N4CCOCC4)SC3=NC2=O)cc1,-2,1,-1,19,0,.,.,
CC1CCN(C2=NN3C(=N)/C(=C\c4ccc(OC(=O)c5ccco5)cc4)C(=O)N=C3S2)CC1,2,16,13,35,0,.,.,
CS(=O)(=O)c1ccccc1C(=O)Nc1ccc(S(=O)(=O)N2CCCC2)cc1,-3,-2,-1,-10,0,.,.,
CC1(C)Cc2c(sc(NC(=O)/C=C/C(=O)O)c2C#N)CO1,-1,2,1,0,-3,.,.,
O=C(N/N=C/c1cccc(OC2CSC2)c1)c1ccccc1O,21,-2,1,96*,42,59*,-16,Scp-1 Tm shift=-9
COc1ccc2nc(C)cc(Nc3ccc(N4CCOCC4)cc3)c2c1,3,43,3,-1,3,.,.,
O=C(O)C(F)=C(c1ccccc1)c1ccccc1,2,1,4,52*,-3,-10,-7,
O=C(CNC(=O)c1ccc(Br)o1)NNC(=O)c1ccccc1O,-1,0,11,1,0,.,.,
O=C(Cn1c2[n+](c3ccc(C(F)(F)F)cc31)CCCCC2)Nc1ccccc1,-2,6,0,62*,-2,-18,-10,
COc1ccc2[nH]cc(/C=C/c3cc[n+](C)cc3)c2c1,-2,-6,-60,58*,4,-21,-18,
COCCCn1c(SCC(=O)Nc2ccc(NC(C)=O)cc2)nc2sc3c(c2c1=O)CCC3,0,8,-2,-1,0,.,.,
NC(=O)C(CC(=O)O)NC(=O)[C@@H]1CCCNc2c(I)cc([N+](=O)[O-])cc2C(=O)N[C@@H](CO)C(=O)N[C@@H](Cc2ccc(O)cc2)C(=O)N1 (stereo partly specified),3,10,-7,62*,0,43*,-13,Scp-1 Tm shift=9.8*
SMILES,STEP inh,DNMT1 inh,SUMO1 PPI mod,Scp-1 inhibitor,LMPTP block,Scp1 confirm,Scp-1 MG ctr,others
Cc1ccccc1/C=C/c1cc[n+](C)cc1,2,1,-16,58*,-1,-12,-20,
CCCSc1nnc(NC(=O)CSc2sc3c(O)cc(=O)[nH]c3c2C#N)s1,-4,-1,2,70*,0,65*,-16,Scp-1 Tm shift=12*
Cc1ccc(N(C)S(=O)(=O)c2nnc(NC(=O)c3ccco3)s2)cc1,-1,5,0,-2,-1,.,.,
COCC1=C(C(=O)OC(C)OC(=O)OC(C)C)N2C(=O)[C@@H](NC(=O)/C(=N\OC)c3csc(N)n3)[C@H]2SC1 (stereo partly specified),3,-13,0,-4,2,.,.,
Cc1ccc([C@@H]2[C@@H]3C(=O)N(c4ccccc4)C(=O)[C@@H]3[C@]3(C)C(=O)N(CC4CC4)CC(=O)N23)o1,-2,1,2,2,-2,.,.,
CCOn1c(=O)c(-c2cccc3ccccc23)[n+]([O-])c2ccccc21,-3,-2,-13,58*,-1,-24,-22,
CSc1ccccc1NC(=O)C1(C)CCN1C(=O)CCC1CCCC1 (stereo unspecified),0,-4,1,.,-2,.,.,
CN(C)S(=O)(=O)c1ccc(N2CCCC2)c(C(=O)NNC(=O)c2ccc(F)cc2)c1,-2,3,2,6,1,.,.,
CN(C)CC(C)(C)CNS(=O)(=O)c1cccc(Cl)c1Cl,-5,-1,-3,70*,-2,12,-22,
Cc1cn(CC(=O)N(C)Cc2ccco2)c(=O)[nH]c1=O,2,4,-7,4,0,.,.,
CCOC(=O)C1=C(C)NC(=O)NC1c1c(OCC(=O)N2CCCCC2)ccc2ccccc12 (stereo unspecified),2,5,-4,-5,0,-8,-9,
CCN(CC)C(=O)Cn1cnc2sc(C)c(S(=O)(=O)N3CCC(C)CC3)c2c1=O,0,2,4,-8,-2,.,.,
COc1ccc(-c2csc(NC(=S)NC(=O)c3cccs3)n2)cc1Br,-1,-3,-1,-13,2,.,.,
C[C@H](CO)N1C[C@H](C)[C@@H](CN(C)C(=O)Nc2ccc3c(c2)OCO3)Oc2ccc(NS(=O)(=O)c3cn(C)cn3)cc2C1=O,0,5,4,69*,0,-8,-20,
N#Cc1c(SCC(=O)Nc2ccc(Cl)cc2Cl)sc2c(O)cc(=O)[nH]c12,7,21,4,41,22,.,.,
CCN(CC(=O)Nc1c(F)cccc1F)C(=O)c1n[nH]c2ccccc12,1,-2,3,21,-1,.,.,

# Screens as filed in PubChem.
